Legend:
Mus musculus [1] = experiment: Iron chelating activity in iron-overloaded BDF1 mouse assessed as iron level in lung at 40 mg/kg, ip treated from day 8 to 13 after erythrocyte suspension injection on day 1, 3 and 5 by atomic absorption spectroscopic analysis; format: functional; details: route intraperitoneal
Outline: (§1)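 Iron-loaded male BDF1 mice (10 per group) given ip drug in EtOH/Tween 80/saline vehicle daily on days 8-13. On day 15, under Et2O, mice were exsanguinated. Organs were washed, frozen, thawed, weighed and homogenized in 0.014 M NaCl made with iron-free water; supernatant iron was measured by AAS, as μg/mouse. Mean ± SD; t test versus iron-loaded vehicle control.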

Mus musculus [2] = experiment: Iron chelating activity in iron-overloaded BDF1 mouse assessed as iron level in lung at 80 mg/kg, ip treated from day 8 to 13 after erythrocyte suspension injection on day 1, 3 and 5 by atomic absorption spectroscopic analysis; format: functional; details: route intraperitoneal; outline: as §1
Mus musculus [3] = experiment: Iron chelating activity in iron-overloaded BDF1 mouse assessed as daily urinary iron level at 40 mg/kg, ip treated from day 8 to 13 after erythrocyte suspension injection on day 1, 3 and 5 by atomic absorption spectroscopic analysis; format: functional, Urine; details: route intraperitoneal
[4] = Binding affinity to FeSO4 assessed as stability constant at pH 7.5 after 1 hr; format: physicochemical; details: pH 7.5, 1 h
[5] = Binding affinity to Fe(NO3)3 assessed as stability constant at pH 7.5 after 1 hr; format: physicochemical; details: pH 7.5, 1 h
[6] = Iron chelating activity assessed as removal of [59]-Fe from [59]-Fe-labeled transferrin at 1 mM measured per hr by spectrometric analysis; format: physicochemical; details: 1000 µM
Outline: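 About 10^6 cpm of 59Fe-labeled transferrin in 1.0 mL of 0.1 M Hepes (pH 7.00), inside a dialysis sack, dialyzed at room temperature against 25.0 mL of 1.00 mM ligand in the same buffer. Dialysate aliquots of 1.00 mL taken at intervals were gamma-counted (800-1400 keV window). Initial release rates were derived from these counts.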

[7] = Iron chelating activity assessed as removal of iron from ferritin after 20 hrs by atomic absorption spectrophotometric analysis; format: physicochemical
Outline: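 Ferritin holding 1.34 mg total Fe was dialyzed at room temperature against 25.0 mL of 1.00 mM ligand solution. Iron in the dialysate was measured by atomic absorption spectroscopy at 20 h.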

Mus musculus [8] = experiment: Iron chelating activity in iron-overloaded BDF1 mouse assessed as transferrin saturation at 40 mg/kg, ip treated from day 8 to 13 after erythrocyte suspension injection on day 1, 3 and 5 relative to control; format: functional; details: route intraperitoneal
Outline: (§2)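 Iron-loaded male BDF1 mice (10 per group) received ip drug daily on days 8-13, with non-loaded and iron-loaded vehicle-treated control groups. On day 15, blood collected by cardiac puncture under Et2O was pooled per group. Percent transferrin saturation was measured with a standard hematologic kit.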

Mus musculus [9] = experiment: Iron chelating activity in iron-overloaded BDF1 mouse assessed as transferrin saturation at 80 mg/kg, ip treated from day 8 to 13 after erythrocyte suspension injection on day 1, 3 and 5 relative to control; format: functional; details: route intraperitoneal; outline: as §2
Mus musculus [10] = experiment: Iron chelating activity in iron-overloaded BDF1 mouse assessed as daily urinary iron level at 80 mg/kg, ip treated from day 8 to 13 after erythrocyte suspension injection on day 1, 3 and 5 by atomic absorption spectroscopic analysis; format: functional, Urine; details: route intraperitoneal
Mus musculus [11] = experiment: Iron chelating activity in iron-overloaded BDF1 mouse assessed as iron level in liver at 40 mg/kg, ip treated from day 8 to 13 after erythrocyte suspension injection on day 1, 3 and 5 by atomic absorption spectroscopic analysis; format: functional; details: route intraperitoneal; outline: as §1
Mus musculus [12] = experiment: Iron chelating activity in iron-overloaded BDF1 mouse assessed as iron level in liver at 80 mg/kg, ip treated from day 8 to 13 after erythrocyte suspension injection on day 1, 3 and 5 by atomic absorption spectroscopic analysis; format: functional; details: route intraperitoneal; outline: as §1
Mus musculus [13] = experiment: Iron chelating activity in iron-overloaded BDF1 mouse assessed as iron level in spleen at 40 mg/kg, ip treated from day 8 to 13 after erythrocyte suspension injection on day 1, 3 and 5 by atomic absorption spectroscopic analysis; format: functional; details: route intraperitoneal; outline: as §1
Mus musculus [14] = experiment: Iron chelating activity in iron-overloaded BDF1 mouse assessed as iron level in spleen at 80 mg/kg, ip treated from day 8 to 13 after erythrocyte suspension injection on day 1, 3 and 5 by atomic absorption spectroscopic analysis; format: functional; details: route intraperitoneal; outline: as §1
Mus musculus [15] = experiment: Iron chelating activity in iron-overloaded BDF1 mouse assessed as iron level in heart at 40 mg/kg, ip treated from day 8 to 13 after erythrocyte suspension injection on day 1, 3 and 5 by atomic absorption spectroscopic analysis; format: functional; details: route intraperitoneal; outline: as §1
Mus musculus [16] = experiment: Iron chelating activity in iron-overloaded BDF1 mouse assessed as iron level in heart at 80 mg/kg, ip treated from day 8 to 13 after erythrocyte suspension injection on day 1, 3 and 5 by atomic absorption spectroscopic analysis; format: functional; details: route intraperitoneal; outline: as §1
[17] = Binding affinity to FeSO4 assessed as stability constant at pH 7.4 after 1 hr; format: physicochemical; details: pH 7.4, 1 h
Outline: (§3)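 Continuous-variation (Job) method: iron and ligand solutions diluted after 1 h to 10.00 mL with 50 mM barbital buffer (pH 7.4), all containing 0.100 M KNO3. Visible absorbance at λmax was read at several times to confirm equilibrium. Absorbance was plotted against metal/(metal + ligand) to give the stoichiometry and minimum stability constant.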

[18] = Binding affinity to Fe(NO3)3 assessed as stability constant at pH 7.4 after 1 hr; details: pH 7.4, 1 h
Mus musculus [19] = experiment: Iron chelating activity in iron-overloaded BDF1 mouse assessed as iron level in heart at 100 mg/kg, ip treated from day 8 to 13 after erythrocyte suspension injection on day 1, 3 and 5 by atomic absorption spectroscopic analysis; format: functional; details: route intraperitoneal; outline: as §1
Mus musculus [20] = experiment: Iron chelating activity in iron-overloaded BDF1 mouse assessed as iron level in lung at 50 mg/kg, ip treated from day 8 to 13 after erythrocyte suspension injection on day 1, 3 and 5 by atomic absorption spectroscopic analysis; format: functional; details: route intraperitoneal; outline: as §1
Mus musculus [21] = experiment: Iron chelating activity in iron-overloaded BDF1 mouse assessed as iron level in lung at 100 mg/kg, ip treated from day 8 to 13 after erythrocyte suspension injection on day 1, 3 and 5 by atomic absorption spectroscopic analysis; format: functional; details: route intraperitoneal; outline: as §1
[22] = Binding affinity to Fe(NO3)3 assessed as stability constant at pH 7.4 after 1 hr; format: physicochemical; details: pH 7.4, 1 h; outline: as §3
Mus musculus [23] = experiment: Iron chelating activity in iron-overloaded BDF1 mouse assessed as transferrin saturation at 50 mg/kg, ip treated from day 8 to 13 after erythrocyte suspension injection on day 1, 3 and 5 relative to control; format: functional; details: route intraperitoneal; outline: as §2
Mus musculus [24] = experiment: Iron chelating activity in iron-overloaded BDF1 mouse assessed as transferrin saturation at 100 mg/kg, ip treated from day 8 to 13 after erythrocyte suspension injection on day 1, 3 and 5 relative to control; format: functional; details: route intraperitoneal; outline: as §2
Mus musculus [25] = experiment: Iron chelating activity in iron-overloaded BDF1 mouse assessed as daily urinary iron level at 50 mg/kg, ip treated from day 8 to 13 after erythrocyte suspension injection on day 1, 3 and 5 by atomic absorption spectroscopic analysis; format: functional, Urine; details: route intraperitoneal
Mus musculus [26] = experiment: Iron chelating activity in iron-overloaded BDF1 mouse assessed as daily urinary iron level at 100 mg/kg, ip treated from day 8 to 13 after erythrocyte suspension injection on day 1, 3 and 5 by atomic absorption spectroscopic analysis; format: functional, Urine; details: route intraperitoneal
Mus musculus [27] = experiment: Iron chelating activity in iron-overloaded BDF1 mouse assessed as iron level in liver at 50 mg/kg, ip treated from day 8 to 13 after erythrocyte suspension injection on day 1, 3 and 5 by atomic absorption spectroscopic analysis; format: functional; details: route intraperitoneal; outline: as §1
Mus musculus [28] = experiment: Iron chelating activity in iron-overloaded BDF1 mouse assessed as iron level in liver at 100 mg/kg, ip treated from day 8 to 13 after erythrocyte suspension injection on day 1, 3 and 5 by atomic absorption spectroscopic analysis; format: functional; details: route intraperitoneal; outline: as §1
Mus musculus [29] = experiment: Iron chelating activity in iron-overloaded BDF1 mouse assessed as iron level in spleen at 50 mg/kg, ip treated from day 8 to 13 after erythrocyte suspension injection on day 1, 3 and 5 by atomic absorption spectroscopic analysis; format: functional; details: route intraperitoneal; outline: as §1
Mus musculus [30] = experiment: Iron chelating activity in iron-overloaded BDF1 mouse assessed as iron level in spleen at 100 mg/kg, ip treated from day 8 to 13 after erythrocyte suspension injection on day 1, 3 and 5 by atomic absorption spectroscopic analysis; format: functional; details: route intraperitoneal; outline: as §1
Mus musculus [31] = experiment: Iron chelating activity in iron-overloaded BDF1 mouse assessed as iron level in heart at 50 mg/kg, ip treated from day 8 to 13 after erythrocyte suspension injection on day 1, 3 and 5 by atomic absorption spectroscopic analysis; format: functional; details: route intraperitoneal; outline: as §1
Mus musculus [32] = experiment: Iron chelating activity in iron-overloaded BDF1 mouse assessed as iron level in lung at 125 mg/kg, ip treated from day 8 to 13 after erythrocyte suspension injection on day 1, 3 and 5 by atomic absorption spectroscopic analysis; format: functional; details: route intraperitoneal; outline: as §1
[33] = Binding affinity to Fe(NO3)3 assessed as stability constant; format: physicochemical
Outline: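 Minimum stability constant and stoichiometry were found by continuous variation (Job plot). Metal and ligand solutions stood 1 h and were then diluted with 50 mM barbital buffer (pH 7.4) containing 0.100 M KNO3. Visible absorbance at λmax was read at several times to confirm equilibrium. Absorbance was plotted against metal/(metal + ligand).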

Mus musculus [34] = experiment: Iron chelating activity in iron-overloaded BDF1 mouse assessed as transferrin saturation at 125 mg/kg, ip treated from day 8 to 13 after erythrocyte suspension injection on day 1, 3 and 5 relative to control; format: functional; details: route intraperitoneal; outline: as §2
Mus musculus [35] = experiment: Iron chelating activity in iron-overloaded BDF1 mouse assessed as daily urinary iron level at 125 mg/kg, ip treated from day 8 to 13 after erythrocyte suspension injection on day 1, 3 and 5 by atomic absorption spectroscopic analysis; format: functional, Urine; details: route intraperitoneal
Mus musculus [36] = experiment: Iron chelating activity in iron-overloaded BDF1 mouse assessed as iron level in liver at 125 mg/kg, ip treated from day 8 to 13 after erythrocyte suspension injection on day 1, 3 and 5 by atomic absorption spectroscopic analysis; format: functional; details: route intraperitoneal; outline: as §1
Mus musculus [37] = experiment: Iron chelating activity in iron-overloaded BDF1 mouse assessed as iron level in spleen at 125 mg/kg, ip treated from day 8 to 13 after erythrocyte suspension injection on day 1, 3 and 5 by atomic absorption spectroscopic analysis; format: functional; details: route intraperitoneal; outline: as §1
Mus musculus [38] = experiment: Iron chelating activity in iron-overloaded BDF1 mouse assessed as iron level in heart at 125 mg/kg, ip treated from day 8 to 13 after erythrocyte suspension injection on day 1, 3 and 5 by atomic absorption spectroscopic analysis; format: functional; details: route intraperitoneal; outline: as §1

Activity [6] | Activity [7] | Activity [17] | SMILES | Activity (Mus musculus [1]) | Activity (Mus musculus [2]) | Activity (Mus musculus [3]) | Activity (Mus musculus [8]) | Activity (Mus musculus [9]) | Activity (Mus musculus [10]) | Activity (Mus musculus [11]) | Activity (Mus musculus [12]) | Activity (Mus musculus [13]) | Activity (Mus musculus [14]) | Activity (Mus musculus [15]) | Activity (Mus musculus [16]) | Activity [33] | further results
0.4% | 48.8 µM | – | S=C([S-])N/N=C/c1cnccn1.[Na+] | 14.8 µg | 17.7 µg | 1.4 µg | 51% | 27% | 5.5 µg | 193 µg | 176 µg | 14 µg | 18.6 µg | 8.5 µg | 10.6 µg | – | Activity [4]: > 17; Activity [5]: > 25
0.3% | 1.4 µM | > 17 | NC(=S)N/N=C/c1cnccn1 | 15.4 µg | 16.1 µg | 1.1 µg | 58% | 44% | 1.1 µg | 171 µg | 156 µg | 16.7 µg | 14.6 µg | 9.2 µg | 9.4 µg | – | Activity [18]: > 25
0.1% | < 1 µM | 16.4 | C(=N\Nc1cnccn1)/c1cnccn1 | – | – | – | – | – | – | – | – | – | – | – | – | – | Activity (Mus musculus [19]): 7.6 µg; Activity (Mus musculus [20]): 14.6 µg; Activity (Mus musculus [21]): 12.8 µg; Activity [22]: > 27; Activity (Mus musculus [23]): 44%; Activity (Mus musculus [24]): 38%; Activity (Mus musculus [25]): 3.4 µg; Activity (Mus musculus [26]): 4.9 µg; Activity (Mus musculus [27]): 174 µg; Activity (Mus musculus [28]): 164 µg; Activity (Mus musculus [29]): 16.4 µg; Activity (Mus musculus [30]): 14.9 µg; Activity (Mus musculus [31]): 7.4 µg
0.3% | – | – | N/C(S)=N/N=C/c1ccccn1 | – | – | – | – | – | – | – | – | – | – | – | – | – | –
1% | 25.2 µM | – | CC(=O)N(O)CCCCCNC(=O)CCC(=O)N(O)CCCCCNC(=O)CCC(=O)N(O)CCCCCN [DEFEROXAMINE] | – | – | – | – | – | – | – | – | – | – | – | – | 30.6 | Activity (Mus musculus [32]): 16.4 µg; Activity (Mus musculus [34]): 75%; Activity (Mus musculus [35]): 3 µg; Activity (Mus musculus [36]): 132 µg; Activity (Mus musculus [37]): 19.2 µg; Activity (Mus musculus [38]): 9.4 µg

SMILES | Activity [6] | Activity [7] | Activity [17] | Activity (Mus musculus [1]) | Activity (Mus musculus [2]) | Activity (Mus musculus [3]) | Activity (Mus musculus [8]) | Activity (Mus musculus [9]) | Activity (Mus musculus [10]) | Activity (Mus musculus [11]) | Activity (Mus musculus [12]) | Activity (Mus musculus [13]) | Activity (Mus musculus [14]) | Activity (Mus musculus [15]) | Activity (Mus musculus [16]) | Activity [33] | further results
O=c1cccccc1O [TROPOLONE] | 19.7% | 4.1 µM | – | – | – | – | – | – | – | – | – | – | – | – | – | 10.5 | –
